Source: ChEMBL document CHEMBL1138882, “The design, synthesis, and evaluation of organ-specific iron chelators” (J Med Chem, 2006)

Legend:
[1] = test system: Rattus norvegicus; assay: Iron clearing efficiency in Sprague-Dawley rat at 300 umol/kg, po; assay type: functional
How it was run: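 Bile-duct-cannulated, non-iron-overloaded male Sprague-Dawley rats (400–450 g) given single oral dose, 150 or 300 μmol/kg, as water solution, in 40% Cremophor RH-40/water, or monosodium salt. Bile every 3 h up to 48 h, urine every 24 h; iron by flame AAS. Efficiency = (treated minus control iron excretion)/theoretical output (2:1 complex), percent; mean ± SEM.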

[2] = test system: Rattus norvegicus; assay: Drug level in Sprague-Dawley rat kidney at 300 umol/kg, sc after 0.5 hrs; assay type: ADME, organism-based; conditions: in vivo
How it was run: (§1)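 Kidney level after single sc 300 μmol/kg monosodium salt in male Sprague-Dawley rats (250–350 g), n = 3 per time point. Water homogenate (1:2 w/v), methanol protein precipitation, 0.2 μm filtration, RP amide C16 HPLC with UV at 310 nm; linear range 1–1000 μM; reported as nmol/g wet weight, mean.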

[3] = test system: Rattus norvegicus; assay: Toxicity in Sprague-Dawley rat at 384 umol/kg, po; assay type: organism-based; conditions: in vivo
How it was run: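 Male Sprague-Dawley rats (250–300 g), fasted overnight, gavaged once daily at 384 μmol/kg/d for up to 10 d; fed ~3 h post-dose for 5 h, then fasted. Age-matched controls; monitored at least three times daily, moribund animals euthanized; survivors sacrificed one day after last dose for histopathology.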

[4] = test system: Monkey; assay: Iron clearing efficiency in monkey at 150 umol/kg; assay type: functional, Sapajus apella
How it was run: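 Cebus apella monkeys (3.5–4 kg) iron-overloaded with iv iron dextran (~500 mg Fe/kg), ≥60 d before use; single po 150 μmol/kg (monosodium salt or 40% Cremophor RH-40/water). Feces and urine collected every 24 h, 4 d before to 5 d after dosing; iron by flame AAS. ICE = 2-day post-drug output minus 4-day pre-drug mean, over theoretical (2:1 complex), percent; mean ± SEM.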

[5] = Drug level in Sprague-Dawley rat plasma at 300 umol/kg, sc after 2 hrs; assay type: ADME, organism-based
How it was run: (§2)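 Plasma: male Sprague-Dawley rats (250–350 g) dosed sc once at 300 μmol/kg as monosodium salt; blood by cardiac puncture into sodium citrate, centrifuged; methanol deproteinization, filtered, HPLC-UV 310 nm, detection limit 0.5 μM; μM, mean of n = 3 per time point.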

[6] = (§3) Drug level in Sprague-Dawley rat plasma at 300 umol/kg, sc after 0.5 hrs; assay type: ADME, organism-based; conditions: Sprague-Dawley, plasma, 300 umol/kg; how it was run: as §2
[7] = test system: Rattus norvegicus; assay: Drug level in Sprague-Dawley rat pancreas at 300 umol/kg, sc after 4 hrs; assay type: ADME, organism-based; conditions: in vivo
How it was run: (§4)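 Pancreas concentration: single sc 300 μmol/kg (monosodium salt) to male Sprague-Dawley rats (250–350 g), three rats per time point, CO2 euthanasia. Tissue homogenate in water (1:2 w/v), CH3OH protein precipitation, filtration, RP HPLC with 310 nm UV detection; nmol/g wet weight, mean.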

[8] = test system: Rattus norvegicus; assay: Drug level in Sprague-Dawley rat heart at 300 umol/kg, sc after 0.5 hrs; assay type: ADME, organism-based; conditions: in vivo
How it was run: (§5)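 Heart drug level: male Sprague-Dawley rats (250–350 g), single sc injection of monosodium salt, 300 μmol/kg; CO2 euthanasia at set times (n = 3 per time point). Tissue homogenized in water 1:2 (w/v), proteins precipitated with 3 vol CH3OH at −20 °C 20 min, filtered; reversed-phase HPLC, UV 310 nm, calibration-curve quantitation; nmol/g wet weight, mean.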

[9] = test system: Rattus norvegicus; assay: Drug level in Sprague-Dawley rat liver at 300 umol/kg, sc after 0.5 hrs; assay type: ADME, organism-based; conditions: in vivo
How it was run: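 Liver sampled from male Sprague-Dawley rats (250–350 g) given one sc dose, 300 μmol/kg, as monosodium salt; n = 3 per time point. Homogenized in water, methanol-precipitated, filtered, analysed by HPLC-UV at 310 nm against calibration curves; nmol compound per g wet weight, mean; O-demethylated metabolite also measured.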

[10] = test system: Rattus norvegicus; assay: Drug level in Sprague-Dawley rat heart at 300 umol/kg, sc after 4 hrs; assay type: ADME, organism-based; conditions: in vivo; how it was run: as §5
[11] = Partition coefficient, log P of the compound; assay type: physicochemical; conditions: octanol/water
How it was run: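 Shake-flask direct partition between octanol and TRIS buffer, pH 7.4; expressed as log of the fraction in the octanol layer (log P_app).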

[12] = test system: Rattus norvegicus; assay: Drug level in Sprague-Dawley rat pancreas at 300 umol/kg, sc after 1 hr; assay type: ADME, organism-based; conditions: in vivo; how it was run: as §4
[13] = test system: Rattus norvegicus; assay: Drug level in Sprague-Dawley rat kidney at 300 umol/kg, sc after 1 hr; assay type: ADME, organism-based; conditions: in vivo; how it was run: as §1
[14] = test system: Rattus norvegicus; assay: Drug level in Sprague-Dawley rat heart at 300 umol/kg, sc after 8 hrs; assay type: ADME, organism-based; conditions: in vivo; how it was run: as §5
[15] = test system: Rattus norvegicus; assay: as §3; assay type: ADME, organism-based; conditions: in vivo, 0.5 h; how it was run: as §2

Drug uptake [2] [nmol/g] | concentration at 2 h [5] [µM] | concentration at 0.5 h [6] [µM] | Drug uptake [7] [nmol/g] | Drug uptake [8] [nmol/g] | Drug uptake [9] [nmol/g] | Drug uptake [10] [nmol/g] | logP [11] | Drug uptake [12] [nmol/g] | Drug uptake [13] [nmol/g] | Drug uptake [14] [nmol/g] | Cp [15] [µM] | SMILES | Activity [1] [%] | Activity [3] | Activity [4] [%]
667 | 5 | 209 |  |  |  |  |  |  |  |  |  | O=C(O)[C@H]1CSC(c2ccc(O)cc2O)=N1 | 2.9 | Non-toxic | 4.2
282 |  |  |  |  |  |  |  |  |  |  |  | COc1ccc(C2=N[C@@](C)(C(=O)O)CS2)c(O)c1 | 6.6 | Toxic | 24.4
 |  |  | 45 | 380 | 564 | 61 | -0.81 |  |  |  |  | COc1ccc(O)c(C2=N[C@@H](C(=O)O)CS2)c1 | 8.9 | Non-toxic | 12
629 |  |  |  | 42 |  |  | -1.52 |  |  |  |  | O=C(O)[C@H]1CSC(c2cc(O)ccc2O)=N1 |  | Non-toxic | 1.8
1216 |  |  |  |  |  |  | -1.14 |  |  |  |  | C[C@]1(C(=O)O)CSC(c2cc(O)ccc2O)=N1 | 1 | Non-toxic | 12.6
 |  | 803 |  | 208 | 382 |  | -0.61 | 153 |  |  |  | COc1ccc(O)c(C2=N[C@@](C)(C(=O)O)CS2)c1 | 6.3 | Toxic | 18.9
361 | 13 | 92 |  |  | 124 |  |  |  | 179 |  |  | C[C@]1(C(=O)O)CSC(c2ccc(O)cc2O)=N1 [DEFERITRIN] | 1.1 | Non-toxic | 16.8
1375 |  |  |  | 259 | 924 |  | -0.95 |  |  | 3 | 907 | COc1ccc(C2=N[C@@](C)(C(=O)O)CS2)c(O)c1OC | 16.6 | Toxic | 
 |  |  |  | 185 |  |  | -1.28 |  |  |  |  | COc1ccc(C2=N[C@@H](C(=O)O)CS2)c(O)c1OC | 11.9 | Non-toxic | 12.4
 |  |  |  |  |  |  |  |  |  |  |  | COc1ccc(C2=N[C@@H](C(=O)O)CS2)c(O)c1 | 11.6 | Non-toxic | 16.2
